RORA act: activates the human nuclear receptor RORA; 65,000 tested, 1.5% active; CHO-K1 Gal4-RORA LBD luciferase reporter, luminescence; percent increase over mock-subtracted basal signal; activation, % at 10 µM; P35398;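 active means activation above the mean of all tested compounds plus 3 SD, cut at about 49% in these data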;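 further: 0% = DMSO-treated RORA cells and 100% = added signal equal to DMSO minus mock-transfected cells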
Calb biofilm kill: kills Candida albicans biofilms; C. albicans biofilm + clotrimazole, Alamar Blue; inhibition, % at 6 µM; 85,000 tested, 0.14% active;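 active means inhibition above 20%; inactive means inhibition below 20%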;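 further: preformed 24 hr biofilms exposed to compound for 48 hr; 0% = biofilm without compound and 100% = blank killed by clotrimazole plus chlorhexidine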
Mac1 fbg inh: inhibitors of human CD11b/CD18 binding to fibrinogen; 93,000 tested, 0.54% active; inhibition, % at 10 µM; K562 CD11b/CD18 adhesion to fibrinogen, ATPlite luminescence; Mn2+ added to activate the integrin;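 active means primary inhibition of 50% or more at 10 µM, then 40% or more on retest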
Mac1 fbg enh: CD11b/CD18-fibrinogen binding enhancement; 93,000 tested, 0.07% active; activation, % at 10 µM; P05107+P11215; K562 CD11b/CD18 adhesion to fibrinogen, ATPlite luminescence;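 active means 10 µM primary screen giving 50% or more activity, confirmed by 40% or more on retest at that dose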
MT1-MMP txn act: MT1-MMP promoter transcription activation | activation factor at 10 µM | 86,000 tested, 0.16% active | AID 750 | HT1080 MT1-MMP promoter luciferase reporter, luminescence, overnight; active compounds read high;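 active means activation factor of at least 2 for MT1-MMP transcription at 10 µM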
SF-1 act: activators of human nuclear receptor SF-1 | CHO-K1 Gal4-SF-1 LBD luciferase reporter; % increase over DMSO SF-1-specific signal | activation, % at 10 µM | 65,000 tested, 1.9% active;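 active means activation above the mean activation of all tested compounds plus 3 SD, cut at about 50% in these data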
Target sequence (Q13285 whole entry, looked up, the tested form may be a part): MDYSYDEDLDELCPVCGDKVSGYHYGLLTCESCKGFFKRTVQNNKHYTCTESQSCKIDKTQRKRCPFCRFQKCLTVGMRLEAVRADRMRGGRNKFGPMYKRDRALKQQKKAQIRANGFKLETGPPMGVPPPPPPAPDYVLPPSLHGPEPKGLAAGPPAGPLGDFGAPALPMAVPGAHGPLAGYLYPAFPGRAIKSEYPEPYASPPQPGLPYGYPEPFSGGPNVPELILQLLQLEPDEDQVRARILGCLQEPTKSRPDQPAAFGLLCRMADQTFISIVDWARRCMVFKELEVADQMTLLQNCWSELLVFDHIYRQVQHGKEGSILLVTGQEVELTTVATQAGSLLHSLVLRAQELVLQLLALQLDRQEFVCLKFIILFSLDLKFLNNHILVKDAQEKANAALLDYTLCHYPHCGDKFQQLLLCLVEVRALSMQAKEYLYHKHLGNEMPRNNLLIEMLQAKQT
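Material: CHO-K1 cells with Gal4–hSF-1 LBD chimera plus Gal4-driven luciferase / Input: 4,000 CHO-K1 cells per well / Incubation: compound exposure 20 h at 37 °C / Signal: luminescence read 15 min after SteadyLite luciferase reagent, after room-temperature equilibration / Read-out: percent activation versus DMSO / Benchmarks: DMSO negative control and −SF1 background wells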
* = called active by the depositor; x = no result shown. Most compounds without a hit are left out; they make up all but 2.2% or so of the library.

SMILES	RORA act	Calb biofilm kill	Mac1 fbg inh	Mac1 fbg enh	MT1-MMP txn act	SF-1 act
Cc1ccc(C2CCN(C(=O)Nc3ccccc3)C2)cc1 (stereo not given)	92*	-2	10	-7	1.5	58*
CC(=O)Nc1ccc(NC2=CC(=O)CC(C)(C)C2)cc1	-13	1	4	0	1.1	10
Cc1occc1C(=O)Nc1ccc2ccccc2c1	120*	4	6	-1	0.9	48
CC1(C)CC(=O)C(C=Nc2ccc3c(c2)OCO3)=C(O)C1	65*	x	-12	1	1.8	72*
CCCc1cc(C(=O)NCc2cccs2)no1	37	-11	-11	-2	1.6	50*
CC1=C(C(=O)OCc2ccccc2)C(c2cccc3ccccc23)NC(=O)N1CCCC(=O)O (stereo not given)	x	x	x	x	1.1	x
O=C(Nc1cccc(Cl)c1)c1cc(S(=O)(=O)NCCc2ccc(Cl)cc2)ccc1F	x	x	75	-8	x	x
Cc1nn(C)cc1/C=C/C(=O)c1cccs1	x	3	x	x	2.5*	x
Cc1ccc(-n2c(C)nc3oc4ccccc4c(=O)c3c2=O)cc1	68*	4	20	-1	2.2*	18
Cc1nn2c(-c3ccncc3)nnc2c2ccccc12	-5	x	-57	0	1.1	-10
Cc1ccc2[nH]cc(C(=O)NCc3cccs3)c(=O)c2c1	x	9	x	x	1.3	x
CC(C)NC(=O)[C@@H]1C[C@H]1[C@@H](NC(=O)OCc1ccccc1)c1ccccc1	x	x	x	x	1.1	x
COc1c(C)cccc1C(=O)Nc1ccc(N2CCOCC2)c(Cl)c1	x	13	16	-4	2.2*	x
CCCN1C(=O)/C(=C2\SC(N3CCCCC3)=NC2=O)c2ccccc21	65*	2	-19	-2	1.6	81*
Cc1onc(-c2c(Cl)cccc2Cl)c1C(=O)NC(=S)Nc1sc2c(c1C(N)=O)CCC(C)C2 (stereo not given)	x	x	-20	76	x	x
CCN(CC)c1ccc(-n2cc3c(=O)n(C)c(=O)n(C)c3c2)cc1	6	2	9	-4	1.2	56*
Cn1c(SCCOc2ccccc2Cl)nnc1-c1cccs1	x	2	x	x	1.4	x
O=C1N=C(N2CCCCC2)SC1=C1CCCCC1	x	5	5	-5	1.3	x
Cc1noc(C)c1COc1ccc(C(=O)OCC(=O)NC23CC4CC(CC(C4)C2)C3)cc1	x	8	56*	1	1.2	x
O=C(NC(=S)N1CCc2ccccc21)c1ccccc1Br	x	x	2	1	x	x
N#CC1=C(SCC(=O)c2ccccc2)NC2=C(C(=O)CCC2)C1c1ccco1 (stereo not given)	174*	-1	12	-8	1.1	100*
COc1ccc(NC(=O)c2ccccc2NC(=O)COc2ccccc2)cc1	x	-3	13	-2	1	x
c1ccc(-c2noc(C3CCCCC3)n2)nc1	61*	6	-14	4	1.1	56*
CC(C)c1ccc(C(=O)CSc2ncn[nH]2)cc1	53*	6	-7	-4	1.4	53*
CC(C)(C)c1csc(NC(=O)c2ccc(Cl)s2)n1	54*	4	51	-2	1.4	53*
SMILES	RORA act	Calb biofilm kill	Mac1 fbg inh	Mac1 fbg enh	MT1-MMP txn act	SF-1 act
CC(=O)N1[C@H](C)C=C[C@]1(Cc1ccccc1)C(=O)NCCN1CCOCC1	x	x	x	x	1.1	x
Cc1ncsc1C(=O)Nc1nc2c(s1)CC(C)CC2 (stereo not given)	56*	5	19	-2	1.1	62*
Cc1ccc(-c2nnc(SCC(=O)N3CCCC3)o2)cc1C	58*	6	-7	-7	1.4	37
COC(=O)c1ccc(C(NC(=O)OCc2ccccc2)/C(I)=C/[C@@H](C)C(=O)NCc2ccc(C)o2)cc1 (stereo not given in full)	x	x	x	x	1.1	x
COCCn1c(SCCCC(=O)c2ccc(Br)cc2)nnc1-c1ccncc1	x	4	69*	-5	0.9	x
CCOC(=O)c1[nH]c2ccc(C)cc2c1N	12	4	x	x	1.7	73*
Nc1ccc(C(=O)OCc2nc3c(ccc4ccccc43)[nH]2)cc1	x	2	x	x	2.5*	x
CCCCSc1nnc(-c2c[nH]c3ccccc23)n1C	32	6	4	-1	1.3	57*
Cc1ccc(-c2nc(-c3ccccc3)no2)c(Cl)c1	-57	6	104*	-10	x	-70
Cc1ccc2nc(-c3cccc(N)c3)oc2c1	x	3	59*	-3	x	x
O=S(=O)(c1ccc2oc(-c3ccncc3)nc2c1)c1ccc2oc(-c3ccncc3)nc2c1	-22	5	x	x	1.1	15
O=C(Nc1nnc(CCc2ccccc2)s1)c1cccs1	39	4	0	2	1.4	54*
Cc1ccc(-c2csc3nc(SCC(N)=O)n(Cc4ccccc4)c(=O)c23)cc1	x	x	22	4	x	x
Cc1ccc(NC(=O)/C(=C/c2cccs2)NC(=O)c2ccco2)cc1	x	x	-2	3	x	x
CCOC(=O)N1CCC(N2C(=O)c3ccc(C(=O)NC4CCCCCC4)cc3C2=O)CC1	-14	4	x	x	1	10
CCC/C=C(\CCC)C(NS(=O)(=O)c1ccc(C(F)(F)F)cc1)c1ccc(-c2ccccc2)cc1 (stereo not given)	x	x	x	x	1.2	x
CCC1=C2CC[C@H]3C(=O)N(c4ccccc4)C(=O)[C@H]3[C@H]2[C@@]2(Cc3ccccc3)C(=NCc3ccccc3)OC(=O)N2C1=O	x	x	x	x	1.1	x
CC(=O)N1CCc2c(sc(NC(=O)c3ccc4c(c3)OCCO4)c2C#N)C1	49*	4	-62	6	1.1	77*
CCCC(C)NS(=O)(=O)c1ccc(OC)c(C)c1 (stereo not given)	x	-5	-27	2	1.1	x
Cc1ccc(OCc2nc(-c3ccccn3)no2)c(Br)c1	-43	11	48	-2	x	-36
C=CCSc1n[nH]c(-c2ccccc2)n1	x	5	-1	3	1.4	x
Oc1ccc(Cl)cc1-c1cc(C(F)(F)C(F)F)nc(-c2ccccc2)n1	x	-1	59*	-7	1.1	x
FC(F)(F)c1ccc(C2[C@H]3CN(CC4CCCCC4)[C@H](c4ccccc4)C34CC2(c2cccnc2)C4)cc1 (stereo not given in full)	x	x	x	x	1.1	x
CN=C(Nc1cc(Cl)ccc1Cl)SC1CC(=O)N(c2ccc(C(=O)OC)cc2)C1=O (stereo not given)	x	x	10	-2	x	x
O=C(CCCSc1nnnn1-c1cccc2ccccc12)c1ccc(F)cc1	x	x	40	0	x	x
COc1cccc(C(=O)Nc2ccc(N(C)C)cc2)c1OC	43	2	-10	0	x	50*
COc1ccc(CCC(=O)Nc2ccc3c(c2)OCCO3)cc1	56*	9	-2	-3	1.3	-13
c1cc(-c2nnc(-c3ccncc3)o2)ccn1	-17	0	-7	-5	1.1	-1
COC(=O)[C@@]1(Cc2ccccc2)[C@H]2c3cc(C(=O)N4CCCC4)n(Cc4c(CO)[nH]cc(C)c4=O)c3C[C@H]2CN1C(=O)c1ccccc1	x	x	x	x	1.2	x

Screens (PubChem)
